# In ChEMBL document CHEMBL2163205 (J Med Chem, 2012):
# Key:
# [1] = Intrinsic clearance in human liver microsomes assessed as metabolic turnover
# Cathepsin B = Cathepsin B (Homo sapiens, UniProt P07858); test: Inhibition of human recombinant CatB assessed as suppression of enzyme-mediated Z-Arg-Arg-AMC cleavage by QFRET assay
# Outline: (§1)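 Recombinant human Cat B at 0.5 nM final was preincubated with compound for 30 min at room temperature. Z-Arg-Arg-AMC (100 μM final) was added in potassium phosphate buffer, pH 6.4, incubated 1 h, then stopped with acetic acid. Fluorescence read at ex 360/em 425 nm with background correction; IC50 by nonlinear regression.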
# [2] = Intrinsic clearance in rat liver microsomes assessed as metabolic turnover
# Procathepsin L = Procathepsin L (Homo sapiens, UniProt P07711); test: Inhibition of human recombinant CatL assessed as suppression of enzyme-mediated Z-Phe-Arg-AMC cleavage by QFRET assay
# Outline: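 Recombinant human Cat L at 0.1 nM final was preincubated with compound for 30 min, then Z-Phe-Arg-AMC (10 μM final) was added. QFRET cleavage was run 1 h at room temperature and stopped with acetic acid. Fluorescence read at ex 360/em 425 nm; IC50 by variable-slope nonlinear regression.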
# [3] = Lipophilicity, log D of the compound at pH 7.4; conditions: buffer
# Cathepsin S = Cathepsin S (Homo sapiens, UniProt P25774); test: Inhibition of human recombinant CatS assessed as suppression of enzyme-mediated Z-Val-Val-Arg-AMC cleavage by QFRET assay
# Outline: as §1, with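 “S” for “B”, “Z-Val-Val-Arg-AMC” for “Z-Arg-Arg-AMC”, “AMC fluorescence” for “Fluorescence”, “nm;” for “nm with background correction;”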
# [4] = Aqueous solubility of the compound at pH 7.4; conditions: buffer
# Cathepsin K = biological target: T1, Cathepsin K (Homo sapiens, UniProt P43235); test: Inhibition of human recombinant CatK assessed as suppression of enzyme-mediated Z-Phe-Arg-AMC cleavage incubated for 1 hrs by QFRET assay
# T1 sequence (P43235 whole entry): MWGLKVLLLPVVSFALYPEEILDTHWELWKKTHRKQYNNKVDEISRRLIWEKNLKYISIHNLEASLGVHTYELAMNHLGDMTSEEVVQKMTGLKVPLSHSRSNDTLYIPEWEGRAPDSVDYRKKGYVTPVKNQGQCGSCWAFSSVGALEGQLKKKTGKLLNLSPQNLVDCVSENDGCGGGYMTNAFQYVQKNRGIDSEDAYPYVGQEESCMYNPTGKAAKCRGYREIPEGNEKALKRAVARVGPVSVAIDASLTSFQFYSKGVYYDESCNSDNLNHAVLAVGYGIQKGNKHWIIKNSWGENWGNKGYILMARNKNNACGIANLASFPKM
# [5] = Intrinsic clearance in rat hepatocytes assessed as metabolic turnover measured per 10^6 cells; type: ADME, cell-based, Hepatocyte
# Outline: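 Intrinsic clearance from in vitro hepatocyte incubation, expressed in μL/min/10⁶ cells. Each value is the mean of at least n = 2 experiments.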
# Procathepsin L, sequence (P07711 whole entry): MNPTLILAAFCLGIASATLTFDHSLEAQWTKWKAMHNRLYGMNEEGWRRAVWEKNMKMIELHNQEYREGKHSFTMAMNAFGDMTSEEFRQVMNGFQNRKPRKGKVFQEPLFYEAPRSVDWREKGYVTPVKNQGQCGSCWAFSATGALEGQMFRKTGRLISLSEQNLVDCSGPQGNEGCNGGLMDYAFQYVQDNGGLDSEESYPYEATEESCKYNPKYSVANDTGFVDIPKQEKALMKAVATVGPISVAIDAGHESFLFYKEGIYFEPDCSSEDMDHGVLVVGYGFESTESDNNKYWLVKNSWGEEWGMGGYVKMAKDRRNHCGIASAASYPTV
# Cathepsin S, sequence (P25774 whole entry): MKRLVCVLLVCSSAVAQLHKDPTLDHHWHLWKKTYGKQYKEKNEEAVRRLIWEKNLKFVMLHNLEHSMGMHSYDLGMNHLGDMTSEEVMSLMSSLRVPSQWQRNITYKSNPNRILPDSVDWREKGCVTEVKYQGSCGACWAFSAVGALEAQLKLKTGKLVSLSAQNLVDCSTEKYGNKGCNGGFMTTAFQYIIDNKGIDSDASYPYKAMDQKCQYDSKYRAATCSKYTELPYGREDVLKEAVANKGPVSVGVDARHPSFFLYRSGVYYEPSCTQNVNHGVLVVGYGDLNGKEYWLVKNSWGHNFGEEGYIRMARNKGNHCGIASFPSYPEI
Structure (SMILES),microsomal CLint [1] [µL/min/mg],IC50 (Cathepsin B) [µM],microsomal CLint [2] [µL/min/mg],IC50 (Procathepsin L),logD [3],IC50 (Cathepsin S) [µM],solubility [4] [µM],IC50 (Cathepsin K) [µM],IC50 (Procathepsin L; read-out: IC50) [µM],hepatocyte CLint [5] [µL/min/1e6 cells]
N#CC(NC(=O)[C@@H]1CCCC[C@H]1C(=O)N1CCN(c2ccc(F)cc2)CC1)c1ccccc1 (some centres undefined),–,–,–,–,–,0.258,–,0.003,–,–
N#CC1(NC(=O)[C@@H]2CCCC[C@H]2C(=O)N2CCc3[nH]c4c(Cl)cccc4c3C2)CC1,46,> 2.9,226,Not Active,–,–,–,0.002,–,–
N#CC1(NC(=O)[C@@H]2CCCC[C@H]2C(=O)N2CCc3[nH]c4c(OC(F)(F)F)cccc4c3C2)CC1,19,> 2.9,53,Not Active,4,> 4,120,0.002,–,–
Cc1cccc2c3c([nH]c12)CCN(C(=O)[C@@H]1CCCC[C@H]1C(=O)NC1(C#N)CC1)C3,25,> 2.9,179,Not Active,3,> 4,510,0.003,–,–
N#Cc1cccc2c3c([nH]c12)CCN(C(=O)[C@@H]1CCCC[C@H]1C(=O)NC1(C#N)CC1)C3,34,> 2.9,80,Not Active,2.5,> 4,400,0.002,–,–
N#CCNC(=O)[C@@H]1CCCC[C@H]1C(=O)N1CC=CCC1,4.5,–,41,–,–,–,–,0.018,> 100,–
Cn1c2c(c3c(F)c(F)ccc31)CN(C(=O)[C@@H]1CCCC[C@H]1C(=O)NC1(C#N)CC1)CC2,170,> 2.9,> 350,Not Active,2.8,> 4,300,0.003,–,–
COc1ccc2[nH]c3c(c2c1)CN(C(=O)[C@@H]1CCCC[C@H]1C(=O)NC1(C#N)CC1)CC3,29,> 2.9,–,Not Active,2.4,> 4,822,–,–,20
N#CC1(NC(=O)[C@@H]2CCCC[C@H]2C(=O)N2CCc3[nH]c4cccc(F)c4c3C2)CC1,57,> 2.9,322,Not Active,3.2,> 4,128,0.01,–,–
N#CC1(NC(=O)[C@@H]2CCCC[C@H]2C(=O)N2CCc3[nH]c4ccc(C(F)(F)F)cc4c3C2)CC1,33,> 2.9,82,Not Active,4.2,> 4,74,–,–,–
CS(=O)(=O)c1ccc2c3c([nH]c2c1)CCN(C(=O)[C@@H]1CCCC[C@H]1C(=O)NC1(C#N)CC1)C3,< 2,> 2.9,7.2,Not Active,1.5,> 4,902,0.034,–,–
N#CC1(NC(=O)[C@@H]2CCCC[C@H]2C(=O)N2CCc3[nH]c4c(F)cccc4c3C2)CC1,55,> 2.9,311,Not Active,3,> 4,470,< 0.001,–,–
CCOc1cccc2c3c([nH]c12)CCN(C(=O)[C@@H]1CCCC[C@H]1C(=O)NC1(C#N)CC1)C3,13,> 2.9,62,Not Active,3.1,> 4,300,< 0.001,–,–
COc1ccccc1C(C#N)NC(=O)[C@@H]1CCCC[C@H]1C(=O)N1CCN(Cc2ccc(F)cc2)CC1 (some centres undefined),–,–,–,–,–,0.076,–,0.001,–,–
N#CC1(NC(=O)[C@@H]2CCCC[C@H]2C(=O)N2CCc3[nH]c4c(C(F)(F)F)cccc4c3C2)CC1,26,> 2.9,116,Not Active,3.8,> 4,150,0.005,–,–
CS(=O)(=O)c1ccc2[nH]c3c(c2c1)CN(C(=O)[C@@H]1CCCC[C@H]1C(=O)NC1(C#N)CC1)CC3,14,> 2.9,–,Not Active,–,> 4,193,–,–,3.5
CC(C)(F)C[C@H](N[C@@H](c1ccc(-c2ccc(S(C)(=O)=O)cc2)cc1)C(F)(F)F)C(=O)NC1(C#N)CC1 [ODANACATIB],–,–,–,–,–,0.183,–,< 0.001,–,–
CC(C)c1ccc2[nH]c3c(c2c1)CN(C(=O)[C@@H]1CCCC[C@H]1C(=O)NC1(C#N)CC1)CC3,–,> 2.9,–,Not Active,4.1,> 4,84,0.05,–,–
N#CC1(NC(=O)[C@@H]2CCCC[C@H]2C(=O)N2CCc3[nH]c4ccc(Cl)cc4c3C2)CC1,87,> 2.9,> 350,Not Active,3.7,> 4,130,–,–,–
N#CC1(NC(=O)[C@@H]2CCCC[C@H]2C(=O)N2CCc3[nH]c4c(Br)cccc4c3C2)CC1,43,> 2.9,164,Not Active,–,–,–,0.004,–,–

# Further lines, results first:
microsomal CLint [1] [µL/min/mg],IC50 (Cathepsin B) [µM],microsomal CLint [2] [µL/min/mg],IC50 (Procathepsin L),logD [3],IC50 (Cathepsin S) [µM],solubility [4] [µM],IC50 (Cathepsin K) [µM],IC50 (Procathepsin L; read-out: IC50) [µM],hepatocyte CLint [5] [µL/min/1e6 cells],Structure (SMILES)
36,> 2.9,89,Not Active,3,> 4,540,0.004,–,–,N#CC1(NC(=O)[C@@H]2CCCC[C@H]2C(=O)N2CCc3[nH]c4cc(F)ccc4c3C2)CC1
4,> 2.9,23,Not Active,1.7,> 4,1600,0.017,–,–,CS(=O)(=O)c1cccc2c3c([nH]c12)CCN(C(=O)[C@@H]1CCCC[C@H]1C(=O)NC1(C#N)CC1)C3
79,> 2.9,303,Not Active,–,> 4,–,0.004,–,–,CSc1cccc2c3c([nH]c12)CCN(C(=O)[C@@H]1CCCC[C@H]1C(=O)NC1(C#N)CC1)C3
23,0.712,145,–,–,–,–,0.002,3.11,–,N#CCNC(=O)[C@@H]1CCCC[C@H]1C(=O)N1CCc2ccccc2C1
< 2,8.75,12,–,0.9,2.11,> 4900,0.073,> 100,–,N#CCNC(=O)[C@@H]1CCCC[C@H]1C(=O)N1CCCCC1
12,44.9,> 250,–,3.1,> 100,460,0.0162,> 100,–,C[C@H](C#N)NC(=O)[C@@H]1CCCC[C@H]1C(=O)N1CCc2[nH]c3ccc(F)cc3c2C1
99,31.2,195,–,> 4.1,> 100,74,0.785,> 100,–,CC(C)(C)[C@@H](C#N)NC(=O)[C@@H]1CCCC[C@H]1C(=O)N1CCc2[nH]c3ccc(F)cc3c2C1
18,1.42,> 250,–,–,–,–,< 0.001,> 40,–,N#CCNC(=O)[C@@H]1CCCC[C@H]1C(=O)N1CCc2[nH]c3ccc(F)cc3c2C1
–,73.5,–,–,3.5,> 70,–,0.0173,> 40,–,C[C@@H](C#N)NC(=O)[C@@H]1CCCC[C@H]1C(=O)N1CCc2[nH]c3ccc(F)cc3c2C1
7.7,0.455,115,–,1.8,1.03,640,0.007,> 100,–,N#CCNC(=O)[C@@H]1CCCC[C@H]1C(=O)N1CCN(c2ccccc2)CC1
